Published values pooled from the literature.
CDK5: Cyclin-dependent kinase 5 (CDK5, Homo sapiens, UniProt Q00535)
CDK5 with p35: Cyclin-dependent kinase 5, with p35 (CDK5, Homo sapiens, UniProt Q00535)

Compound | target | observed | mode | method | tested at | endpoint | value
Cn1cncc1[C@](O)(COc1ccc(C#N)cc1-c1ccc(OC(F)(F)F)cc1)c1ccc(C#N)cc1 | CDK5 | cell-free assay |  | competition with immobilised ligand | 1 µM | remaining binding | 92%
Cn1cc(-c2cccc(N3CCc4c(sc5c4CC(C)(C)C5)C3=O)c2CO)cc(Nc2ccncn2)c1=O | CDK5 with p35 | enzyme activity | inhibitor |  | 1 µM | inhibition | 3%
N#CC1(c2ccccn2)CCN(Cc2cc(C(=O)O)c(=O)n3ccccc23)CC1 | CDK5 | cell-free assay |  | competition with immobilised ligand | 1 µM | remaining binding | 100%
COc1ncccc1-c1cnn2ccc(N3CCN(C(=O)OC(C)C)CC3)nc12 | CDK5 | binding |  | competition with immobilised ligand | 1 µM | remaining binding | 100%
Cc1nn(C)cc1-c1nc2c(N3CCN(Cc4ccc(Cl)cc4)CC3)c(Cl)cnc2[nH]1 | CDK5 | binding |  | competition with immobilised ligand | 1 µM | remaining binding | 76%
Cn1cc(-c2cc(F)cc(N3CCn4c(cc5c4CCCC5)C3=O)c2CO)cc(Nc2ccc(N3CCN(C4COC4)CC3)cn2)c1=O | Cyclin-dependent kinase 5, with p25 (CDK5, Homo sapiens, UniProt Q00535) | enzyme activity | inhibitor |  | 0.1 µM | inhibition | 9%
CC(C)(C)c1cc(C=C(C#N)C#N)cc(Br)c1O | CDK5 with p35 | enzyme activity | inhibitor |  | 0.5 µM | remaining activity | 102%
Nc1ncc(-c2nc(N3CCOCC3)nc(N3CCOCC3)n2)c(C(F)F)n1 | CDK5 | binding |  | competition with immobilised ligand | 10 µM | remaining binding | 100%
